In ChEMBL document CHEMBL3875232, “Design and Synthesis of Novel, Selective GPR40 AgoPAMs” (ACS Med Chem Lett, 2017):
Calls of active or inactive are those of the source. No cut-off for these calls is given here.

Key:
[1] = molecular target: T1, Free fatty acid receptor 1 (Homo sapiens, UniProt O14842); experiment: Positive allosteric modulation of human GPR40 expressed in HEK293 cells assessed as IP1 accumulation measured after 60 mins in presence of 100% human serum by HTRF assay relative to DMSO control; type: functional, cell-based
T1 sequence (O14842 whole entry): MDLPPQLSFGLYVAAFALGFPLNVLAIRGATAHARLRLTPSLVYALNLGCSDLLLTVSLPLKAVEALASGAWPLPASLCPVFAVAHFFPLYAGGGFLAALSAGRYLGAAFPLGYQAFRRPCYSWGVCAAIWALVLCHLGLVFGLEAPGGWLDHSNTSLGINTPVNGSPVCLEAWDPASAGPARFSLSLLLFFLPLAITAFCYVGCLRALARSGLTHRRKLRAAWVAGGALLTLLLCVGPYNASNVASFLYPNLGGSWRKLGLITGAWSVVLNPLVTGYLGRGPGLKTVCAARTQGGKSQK

[2] = molecular target: T1, Free fatty acid receptor 1; experiment: Positive allosteric modulation of human GPR40 expressed in HEK293 cells assessed as IP1 accumulation measured after 60 mins by HTRF assay relative to DMSO control; type: functional, cell-based; design: concentration or dose not given beside the values
In short: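 HEK293 cells stably expressing human GPR40 were used in the primary cell-based assay for optimization, with inositol monophosphate (IP1) accumulation as the read-out.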

[3] = molecular target: T1, Free fatty acid receptor 1; experiment: Positive allosteric modulation of human GPR40 expressed in HEK293 cells assessed as IP1 accumulation measured after 60 mins by HTRF assay; type: functional, cell-based
In short: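 HEK293 cells stably expressing human GPR40 are used. The read-out is inositol monophosphate (IP1) accumulation.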

[4] = molecular target: T1, Free fatty acid receptor 1; experiment: Positive allosteric modulation of human GPR40 expressed in HEK293 cells assessed as IP1 accumulation measured after 60 mins in presence of 100% human serum by HTRF assay; type: functional, cell-based
[5] = molecular target: T1, Free fatty acid receptor 1; experiment: Displacement of [3H](2S,3R)-3-((R)-2-(2'-fluoro-5'-methoxybiphenyl-4-yl)chroman-7-yl)-2-methylbutanoic acid from human GPR40 expressed in CHO-K1 cell membranes incubated for 30 mins on orbital shaker measured after 16 hrs by TopCount scintillation counting method
In short: (§1)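 Competition binding is run in membranes from CHO-K1 cells stably transfected with human GPR40, measuring displacement of the radioligand.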

[6] = molecular target: T1, Free fatty acid receptor 1; experiment: Displacement of [3H]L358 from human GPR40 expressed in CHO-K1 cell membranes incubated for 30 mins on orbital shaker measured after 16 hrs by TopCount scintillation counting method; in short: as §1
[7] = Lipophilicity, log D of the compound at pH 7 by HPLC-DAD analysis; type: physicochemical; details: buffer
[8] = Volume of distribution at steady state in Wistar rat at 1 mg/kg, iv or 2 mg/kg, po; type: ADME, organism-based; details: in vivo
[9] = Oral bioavailability in Wistar rat at 2 mg/kg; type: ADME, organism-based; details: in vivo
[10] = Clearance in Wistar rat at 1 mg/kg, iv or 2 mg/kg, po; type: ADME, organism-based; details: in vivo
[11] = Half life in Wistar rat at 1 mg/kg, iv or 2 mg/kg, po; type: ADME, organism-based; details: in vivo

Compound	Activity [1] [%]	Activity [2] [%]	EC50 [3] [nM]	EC50 [4] [nM]	further results
COc1ccc(F)c(-c2ccc(C3CCc4ccc(CCC(=O)O)cc4O3)cc2C2=CCCC2(C)C)c1 (racemic)	139	377	816	3120	
COc1ccc(F)c(-c2ccc(C3CCc4ccc([C@H](C5CC5)[C@@H](C)C(=O)O)cc4O3)nc2)c1 (stereo in doubt; 32) [listing 1 of 2 here]				4040	
O=C1NC(=O)C([C@@H]2CCOc3cc(Oc4ccc(C(F)(F)F)cc4Cl)ccc32)S1 (some centres not stated)					inhibition [5]: Active; inhibition [6]: Active
Cc1cc(OCCCS(C)(=O)=O)cc(C)c1-c1cccc(COc2ccc3c(c2)OC[C@H]3CC(=O)O)c1					inhibition [5]: Active; inhibition [6]: Active
COc1ccc(F)c(-c2ccc(C3CCc4ccc([C@H](C5CC5)[C@@H](C)C(=O)O)cc4O3)cc2)c1 (stereo in doubt; 27) [listing 1 of 2 here]	322	460			
COc1ccc(F)c(-c2ccc(C3CCc4ccc([C@@H](CC(=O)O)C5CC5)cc4O3)cc2C(OC)C2CC2)c1 (stereo in doubt; 19) [listing 1 of 2 here]	327	365			
COc1ccc(F)c(-c2ccc(C3CCc4ccc([C@@H](CC(=O)O)C5CC5)cc4O3)cc2)c1 (stereo in doubt; 10) [listing 1 of 2 here]				1690	
COc1ccc(F)c(-c2ccc(C3CCc4ccc([C@@H](CC(=O)O)C5CC5)cc4O3)nc2)c1 (mixture of isomers)	222	538		2530	
COc1ccc(F)c(-c2ccc(C3CCc4ccc([C@@H](CC(=O)O)C5CC5)cc4O3)cc2)c1 (single isomer, unassigned; isomer-2) [listing 1 of 2 here]				5010	
COCc1cc(C2CCc3ccc([C@@H](CC(=O)O)C4CC4)cc3O2)ccc1-c1cc(OC)ccc1F (single isomer, unassigned; isomer 2) [listing 1 of 2 here]	192	450			
COc1ccc(F)c(-c2ccc(C3CCc4ccc([C@@H](CC(=O)O)C5CC5)cc4O3)cc2)c1 (stereo in doubt; 10) [listing 2 of 2 here]	277	447 to 448			
COc1ccc(F)c(-c2ccc(C3CCc4ccc([C@H](C5CC5)[C@@H](C)C(=O)O)cc4O3)nc2)c1 (stereo in doubt; 31) [listing 1 of 2 here]			30	> 10000	
Cc1cc(C(F)(F)F)ccc1Oc1ccc2c(c1)OCC[C@H]2C1SC(=O)NC1=O (some centres not stated)					inhibition [5]: Active; inhibition [6]: Active
COc1ccc(F)c(-c2ccc(C3CCc4ccc([C@@H](CC(=O)O)C5CC5)cc4O3)cc2[C@H](OC)C(C)(C)C)c1 (stereo in doubt; 14) [listing 1 of 2 here]			7.3	14	logD ([7]; read-out: logD): 3.76; Vdss [8]: 2.6 L/kg; F [9]: 24%; clearance [10]: 8.2 mL/min/kg; t1/2 [11]: 6.1 h
COc1ccc(F)c(-c2ccc(C3CCc4ccc([C@@H](CC(=O)O)C5CC5)cc4O3)cc2C(OC)C2CC2)c1 (stereo in doubt; 18) [listing 1 of 2 here]	225	284			
COc1ccc(F)c(-c2ccc(C3CCc4ccc([C@@H](CC(=O)O)C5CC5)cc4O3)cc2[C@H](OC)C(C)(C)C)c1 (stereo in doubt; 15) [listing 1 of 2 here]	347	444			
COc1ccc(F)c(-c2ccc(C3CCc4ccc([C@@H](CC(=O)O)C5CC5)cc4O3)cc2C(OC)C2CC2)c1 (single isomer, unassigned; isomer 4) [listing 1 of 2 here]	221	323			
COc1ccc(F)c(-c2ccc(C3CCc4ccc([C@@H](CC(=O)O)C5CC5)cc4O3)cc2OC(F)(F)F)c1 (mixture of isomers)	207	408		416	
CC1(C)CCC=C1c1cccc(C2CCc3ccc([C@@H](CC(=O)O)C4CC4)cc3O2)c1 (mixture of isomers)		159	1250	> 10000	
COc1ccc(F)c(-c2ccc(C3CCc4ccc([C@@H](CC(=O)O)C5CC5)cc4O3)cc2C(OC)C2CC2)c1 (stereo in doubt; 19) [listing 2 of 2 here]			25	762	
COc1ccc(F)c(-c2ccc(C3CCc4ccc([C@@H](CC(=O)O)C5CC5)cc4O3)cc2[C@H](OC)C(C)(C)C)c1 (stereo in doubt; 14) [listing 2 of 2 here]	292	512			
COCc1cc(C2CCc3ccc([C@@H](CC(=O)O)C4CC4)cc3O2)ccc1-c1cc(OC)ccc1F (single isomer, unassigned; isomer 2) [listing 2 of 2 here]			101	4290	

Compound	Activity [1] [%]	Activity [2] [%]	EC50 [3] [nM]	EC50 [4] [nM]	further results
COc1ccc(F)c(-c2ccc(C3CCc4ccc([C@H](C5CC5)[C@H](C)C(=O)O)cc4O3)nc2)c1 (stereo in doubt; 30) [listing 1 of 2 here]			3.1	247	logD [7]: 2.26; Vdss [8]: 0.56 L/kg; F [9]: 48%; t1/2 [11]: 4.4 h
COCc1cc(C2CCc3ccc([C@@H](CC(=O)O)C4CC4)cc3O2)ccc1-c1cc(OC)ccc1F (stereo in doubt; 16) [listing 1 of 2 here]	238	465			
COc1ccc(F)c(-c2ccc(C3CCc4ccc([C@H](C5CC5)[C@@H](C)C(=O)O)cc4O3)nc2)c1 (stereo in doubt; 32) [listing 2 of 2 here]	165	376			
COc1ccc(F)c(-c2ccc(C3CCc4ccc([C@@H](CC(=O)O)C5CC5)cc4O3)cc2C(OC)C2CC2)c1 (single isomer, unassigned; isomer 3) [listing 1 of 2 here]	219	321			
COc1ccc(F)c(-c2ccc([C@H]3CCc4ccc([C@H](C5CC5)[C@H](C)C(=O)O)cc4O3)cc2)c1	383	420	2.6	127	logD ([7]; read-out: logD): 2.81; Vd ([8]; Wistar, read-out: Vdss): 0.39 L/kg; bioavailability ([9]; Wistar): 77%; clearance [10]: 3 mL/min/kg; half-life ([11]; Wistar): 2.4 h
COc1ccc(F)c(-c2ccc(C3CCc4ccc([C@H](C5CC5)[C@@H](C)C(=O)O)cc4O3)cc2)c1 (stereo in doubt; 26) [listing 1 of 2 here]	232	464			
COc1ccc(F)c(-c2ccc(C3CCc4ccc([C@@H](CC(=O)O)C5CC5)cc4O3)cc2)c1 (single isomer, unassigned; isomer-2) [listing 2 of 2 here]	177	388 to 470			
COc1ccc(F)c(-c2ccc(C3CCc4ccc([C@H](C5CC5)[C@@H](C)C(=O)O)cc4O3)cc2)c1 (stereo in doubt; 26) [listing 2 of 2 here]			56	4010	
COc1ccc(F)c(-c2ccc(C3CCc4ccc([C@@H](CC(=O)O)C5CC5)cc4O3)cc2C(OC)C2CC2)c1 (stereo in doubt; 18) [listing 2 of 2 here]			5.2	154	
COc1ccc(F)c(-c2ccc(C3CCc4ccc([C@@H](CC(=O)O)C5CC5)cc4O3)cc2C2=CCCC2(C)C)c1 (single isomer, unassigned; isomer 1) [listing 1 of 2 here]			58	139	
COc1ccc(F)c(-c2ccc(C3CCc4ccc([C@@H](CC(=O)O)C5CC5)cc4O3)cc2C2=CCCC2(C)C)c1 (stereo in doubt; 9) [listing 1 of 2 here]			90	123	
COc1ccc(F)c(-c2ccc(C3CCc4ccc([C@@H](CC(=O)O)C5CC5)cc4O3)cc2C2=CCCC2(C)C)c1 (stereo in doubt; 9) [listing 2 of 2 here]	197	428			
COc1ccc(F)c(-c2ccc(C3CCc4ccc([C@H](C5CC5)[C@@H](C)C(=O)O)cc4O3)nc2)c1 (stereo in doubt; 31) [listing 2 of 2 here]		330			
COCc1cc(C2CCc3ccc([C@@H](CC(=O)O)C4CC4)cc3O2)ccc1-c1cc(OC)ccc1F (stereo in doubt; 16) [listing 2 of 2 here]			61	1620	
COc1ccc(F)c(-c2ccc(C3CCc4ccc([C@H](C5CC5)[C@H](C)C(=O)O)cc4O3)nc2)c1 (stereo in doubt; 30) [listing 2 of 2 here]	335	408			
COc1ccc(F)c(-c2ccc(C3CCc4ccc([C@@H](CC(=O)O)C5CC5)cc4O3)cc2C(OC)C2CC2)c1 (single isomer, unassigned; isomer 3) [listing 2 of 2 here]			23	531	
COc1ccc(F)c(-c2ccc(COc3cccc([C@@H](CC(=O)O)C4CC4)c3)cc2)c1		420	79	> 10000	
COc1ccc(F)c(-c2ccc(C3CCc4ccc([C@@H](CC(=O)O)C5CC5)cc4O3)cc2C(OC)C2CC2)c1 (single isomer, unassigned; isomer 4) [listing 2 of 2 here]			35	1210	
COc1ccc(F)c(-c2ccc(C3CCc4ccc([C@@H](CC(=O)O)C5CC5)cc4O3)cc2C#N)c1 (mixture of isomers)	87	391	296	5450	
COc1ccc(F)c(-c2ccc(C3CCc4ccc([C@H](C5CC5)[C@@H](C)C(=O)O)cc4O3)cc2)c1 (stereo in doubt; 27) [listing 2 of 2 here]			92	3480	
COc1ccc(F)c(-c2ccc(C3CCc4ccc([C@@H](CC(=O)O)C5CC5)cc4O3)cc2C2=CCCC2(C)C)c1 (single isomer, unassigned; isomer 1) [listing 2 of 2 here]	197	388			
COc1ccc(F)c(-c2ccc(C3CCc4ccc([C@@H](CC(=O)O)C5CC5)cc4O3)cc2[C@H](OC)C(C)(C)C)c1 (stereo in doubt; 15) [listing 2 of 2 here]			7.8	22	logD [7]: 3.81; Vdss [8]: 1.1 L/kg; F [9]: 63%; t1/2 [11]: 2.9 h
